Test [1] addresses T1, Delta-type opioid receptor (Mus musculus, UniProt P32300). The test can be described thus: Antagonist activity at delta opioid receptor assessed as DPDPE-stimulated mouse vas deferens contraction. It counts as functional, tissue-based. Conditions: read-out: pA2 (converted). Summed up:
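Mouse vas deferens in an organ bath with physiological salt buffer, pH 7.5, electrically stimulated. Antagonism was measured against the δ agonist DPDPE and expressed as pA2 from a Schild plot.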

In test [2] the target is Delta-type opioid receptor (Rattus norvegicus, UniProt P33533). Kind of test: Binding affinity to delta opioid receptor in Sprague-Dawley rat brain membrane. It counts as cell membranes. Summed up: (§1)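 Competition binding at equilibrium (2.5 h, 23 °C) on brain P2 synaptosomal membranes from Sprague-Dawley rats. Membranes were preincubated to strip endogenous opioid peptides and stored at −80 °C in buffered 20% glycerol. Filtration used GFC filters pre-soaked in 0.1% polyethylenimine, washed three times with ice-cold buffered BSA. Five to eight doses were run in duplicate, 3–5 independent membrane preparations each. Ki by Cheng–Prusoff, mean ± SE.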
Chain of Delta-type opioid receptor (Rattus norvegicus, UniProt P33533) (P33533 whole entry): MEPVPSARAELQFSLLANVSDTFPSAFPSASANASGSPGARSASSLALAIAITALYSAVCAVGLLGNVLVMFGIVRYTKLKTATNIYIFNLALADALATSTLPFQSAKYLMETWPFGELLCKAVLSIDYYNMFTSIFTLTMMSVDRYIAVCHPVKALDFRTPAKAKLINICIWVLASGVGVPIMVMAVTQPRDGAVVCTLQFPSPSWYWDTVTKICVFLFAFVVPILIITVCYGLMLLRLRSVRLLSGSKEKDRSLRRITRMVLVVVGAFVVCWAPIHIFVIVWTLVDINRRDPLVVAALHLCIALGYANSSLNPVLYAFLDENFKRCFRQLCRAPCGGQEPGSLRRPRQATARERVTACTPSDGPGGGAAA

Test [3] is filed under the species Rattus norvegicus. Kind of test: Selectivity ratio of Sprague-Dawley rat mu opioid receptor to Sprague-Dawley rat delta opioid receptor. Put shortly:
(§2)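 Ratio of the Ki values for δ and μ sites, both from the same rat brain synaptosome competition binding assay (2.5 h, 23 °C; Cheng–Prusoff Ki).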

Test [4] has as its target Mu-type opioid receptor (Rattus norvegicus, UniProt P33535). The test can be described thus: Binding affinity to mu opioid receptor in Sprague-Dawley rat brain membrane. It counts as cell membranes. Put shortly:
as §1

The target in test [5] is Mu-type opioid receptor (Cavia porcellus, UniProt P97266). The test can be described thus: Agonist activity at mu opioid receptor assessed as inhibition of electrically-stimulated Hartley guinea pig contraction. Type of test: functional, Hartely. Summed up:
(§3)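 Isolated tissues in organ baths of balanced physiological salt buffer, pH 7.5. δ: single mouse vas deferens. μ: 2–3 cm myenteric plexus–longitudinal muscle strips from the small intestine of male Hartley guinea pigs. Read-out was inhibition of electrically evoked contraction; IC50 from dose–response curves, mean ± SE of separate assays. Internal standards were DPDPE (vas deferens) and PL-017 (ileum).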

The target in test [6] is T1, Delta-type opioid receptor. The test can be described thus: Agonist activity at delta opioid receptor assessed as inhibition of electrically-stimulated mouse vas deferens contraction. It counts as functional, tissue-based. Summed up:
as §3

The species entered for test [7] is Rattus norvegicus. The test can be described thus: Selectivity ratio of rat delta opioid receptor to rat mu opioid receptor. Summed up: as §2

Here are results for seven compounds from ChEMBL document CHEMBL1143936, “Role of benzimidazole (Bid) in the delta-opioid agonist pseudopeptide H-Dmt-Tic-NH-CH(2)-Bid (UFP-502)” (Bioorg Med Chem, 2008).

For orientation: Ki means the dissociation constant of the complex between target and ligand, obtained from inhibition or displacement. A high value points to a looser hold on the target. As usually defined, the IC50 is the concentration at which inhibition is half-maximal.

T1 sequence (P32300 whole entry): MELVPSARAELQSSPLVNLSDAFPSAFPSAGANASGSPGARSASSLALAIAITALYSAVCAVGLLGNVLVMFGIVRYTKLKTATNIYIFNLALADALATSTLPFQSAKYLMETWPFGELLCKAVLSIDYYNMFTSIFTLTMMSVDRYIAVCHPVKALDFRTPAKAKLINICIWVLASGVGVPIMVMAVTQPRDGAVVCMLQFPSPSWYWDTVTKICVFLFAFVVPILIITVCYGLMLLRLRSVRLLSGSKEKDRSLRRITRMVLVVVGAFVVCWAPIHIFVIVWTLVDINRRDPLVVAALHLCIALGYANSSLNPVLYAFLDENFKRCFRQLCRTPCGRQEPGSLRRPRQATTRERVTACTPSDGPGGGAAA
Chain of Mu-type opioid receptor (Rattus norvegicus, UniProt P33535) (P33535 whole entry): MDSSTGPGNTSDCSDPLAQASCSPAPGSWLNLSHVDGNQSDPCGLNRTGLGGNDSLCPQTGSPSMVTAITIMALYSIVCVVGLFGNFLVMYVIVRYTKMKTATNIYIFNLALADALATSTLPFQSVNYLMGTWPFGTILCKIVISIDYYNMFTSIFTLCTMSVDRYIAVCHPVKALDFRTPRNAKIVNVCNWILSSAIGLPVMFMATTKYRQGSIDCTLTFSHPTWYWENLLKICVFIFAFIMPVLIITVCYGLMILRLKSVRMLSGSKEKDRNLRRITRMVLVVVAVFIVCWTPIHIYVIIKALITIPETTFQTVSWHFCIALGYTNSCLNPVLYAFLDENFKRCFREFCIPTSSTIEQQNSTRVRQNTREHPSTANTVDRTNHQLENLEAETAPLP
Chain of Mu-type opioid receptor (Cavia porcellus, UniProt P97266) (P97266 whole entry): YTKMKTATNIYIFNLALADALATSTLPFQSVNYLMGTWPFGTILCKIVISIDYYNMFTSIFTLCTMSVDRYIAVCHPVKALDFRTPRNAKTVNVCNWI

For `Cc1cc(O)cc(C)c1C[C@H](N)C(=O)N1Cc2ccccc2C[C@H]1C(=O)NCc1cc2ccccc2[nH]1`, the Kb in test [1] was 0.355 nM. Further, the Ki in test [2] is 0.066 nM; at Mu-type opioid receptor [4] it was 0.7 nM. Besides, the Ratio Ki in the test listed under Rattus norvegicus [3] was 10.6. Moreover, at Mu-type opioid receptor [5], the IC50 amounted to 209 nM.
Regarding `Cc1cc(O)cc(C)c1C[C@H](N)C(=O)N1Cc2ccccc2C[C@H]1C(=O)NCc1nc(-c2ccccc2)c[nH]1`, in test [1], the Kb is 0.398 nM. For the same compound, the results for the Ki (in test [2]; on Mu-type opioid receptor [4]) were 0.443 nM and 6.74 nM, respectively. The Ratio Ki in the test filed under Rattus norvegicus [3] was determined as 15. Moreover, the IC50 on Mu-type opioid receptor [5] was 154 nM.
In the same order, the values of `Cc1cc(O)cc(C)c1C[C@H](N)C(=O)N1Cc2ccccc2C[C@H]1C(=O)NCc1nc2ccccc2o1` are 0.38 nM, 0.283 nM, 1.42 nM, 5 and 170 nM.
On to `Cc1cc(O)cc(C)c1C[C@H](N)C(=O)N1Cc2ccccc2C[C@H]1C(=O)NCc1ncc[nH]1`, for which the figures for the Ki (in test [2]; on Mu-type opioid receptor [4]) were 0.114 nM and 1.18 nM, respectively. Besides, the Ratio Ki in the test listed under Rattus norvegicus [3] is 10. The IC50 in test [6] turned out to be 3.63 nM; on Mu-type opioid receptor [5], 113 nM.
Regarding `Cc1cc(O)cc(C)c1C[C@H](N)C(=O)N1Cc2ccccc2C[C@H]1C(=O)NCc1nc2ccccc2[nH]1`, the IC50 in test [6] came out at 0.94 nM; at Mu-type opioid receptor [5] it was 35.5 nM.
Take `Cc1cc(O)cc(C)c1C[C@H](N)C(=O)N1Cc2ccccc2C[C@H]1C(=O)NCc1nc2ccccc2s1`: the Kb in test [1] is 0.427 nM. In addition, the Ki worked out at 0.145 nM in test [2] and 1.06 nM at Mu-type opioid receptor [4]. In addition, the Ratio Ki in the test filed under Rattus norvegicus [3] was 7.3. For the same compound, the IC50 at Mu-type opioid receptor [5] was found to be 129 nM.
Regarding `Cc1cc(O)cc(C)c1C[C@H](N)C(=O)N1Cc2ccccc2C[C@H]1C(=O)NCC1Cc2ccccc2C1`, the Ratio Ki in the test listed under Rattus norvegicus [7] amounted to 1.2. Further, the Ki in test [2] stood at 0.199 nM; at Mu-type opioid receptor [4], 0.16 nM. Further, the IC50 amounted to 129 nM in test [6] and 28.4 nM on Mu-type opioid receptor [5].
